Experimental data as given in article PMC4964276 (The Biochemical journal, 2016).

Tests used:
[1] = tested on: RI subunits of PKA; settings: cited from earlier work
[2] = tested on: D/D domain of RIIα (RIIα-D/D(1–44)); experiment: Isothermal titration calorimetry; assay type: binding, human; settings: ITC, one-site model, 25 °C, pH 7.5; three independent measurements
Outline: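 Run in 20 mM Hepes, pH 7.5, 150 mM NaCl at 25 °C. Cell held RIIα D/D domain at 20 μM, and the syringe held the test AKAP18β(43–83) peptide at 100 μM. There were 25–30 injections of 10–12 μl at 5–20 min intervals. Incremental heat per mole was fitted by non-linear least squares to a one-site model, and protein concentration was adjusted by the fit.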

For “SKIP: AKAP that preferentially or specifically binds RI”, the “Binding preference for RI, SKIP” value ([1]; ref [12],[13]) is given as “preferentially or specifically bind RI”.
In the case of “smAKAP: RI-specific AKAP, full-length [reference compound]”, the “Binding preference for RI, smAKAP” value ([1]; ref [14]) is listed as “preferentially or specifically bind RI”.
With “NGGEPDDAELVRLSKRLVENAVLKAVQQY LEETQ NKNKP GE [AKAP18β(43–83)]” the “n (sites)” value [2] was 0.98 sites.
